# Rows were chosen to be rich in hits. Some 2.6% of all compounds tested hit in one or more screens of this group.
# Exocytosis inh: LAMP-1 surface exposure blockers, TALL-104 cells – cell-based, flow cytometry, MLPCN library, primary screen; 0.66% of 360,000 active; inhibition, % at 10 µM; TALL-104 LAMP-1 surface exposure; cells stimulated with thapsigargin and PMA;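 active = inhibition above about 55%, limit read from the data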
# T cell modulator: modulators of CD8 T cell-vesicle binding, primary screen, mouse 2C CD8+ T cells, flow cytometry; 2C CD8+ T cell-vesicle binding; hits give low values; response (vesicle binding), % at 7 µM; 0.068% of 330,000 active;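 active = response, share of CD8 T cells binding vesicles, and their 90th percentile fluorescence all below set limits, cut at about 80% in these data, passing the limit was not always enough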;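 note: values below 100% mean blocked vesicle binding to the CD8+ T cells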
#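 material = purified 2C TCR transgenic mouse naive CD8+ T cells | controls = Unloaded micro-vesicles (low), QL9 vesicles with 0.7% DMSO (high) | detection = cytometric PE anti-B7-1 and Alexa647 anti-CD8 signals after 1% paraformaldehyde fixation | incubation = binding step 1.5 h, 37 °C, antibody labelling 20 min, ice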
# MC4R barr agon: MC4R agonists recruiting beta-arrestin, primary screen, cell-based, luminescence, agonist arm of biased-ligand search; Melanocortin receptor 4 (Homo sapiens), P32245; U2OS MC4R beta-arrestin complementation; percent of melanotan II response, DMSO zero; activation, % at 8.9 µM; 0.98% of 360,000 active;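 active = activation above a per-plate cutoff, the mean activation of sample wells on that plate plus 3 SD, cut at about 8% in these data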
# Target sequence (P32245 whole entry, looked up): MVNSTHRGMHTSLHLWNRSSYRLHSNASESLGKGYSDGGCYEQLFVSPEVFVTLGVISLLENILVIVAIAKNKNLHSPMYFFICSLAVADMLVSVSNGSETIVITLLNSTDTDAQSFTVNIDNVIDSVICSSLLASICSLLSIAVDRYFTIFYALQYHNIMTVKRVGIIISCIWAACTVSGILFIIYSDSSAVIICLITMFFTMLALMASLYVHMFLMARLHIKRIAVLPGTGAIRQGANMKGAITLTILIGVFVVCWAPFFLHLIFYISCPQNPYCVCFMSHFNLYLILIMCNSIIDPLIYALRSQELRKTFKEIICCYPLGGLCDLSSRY
# PGE2 EP2 inh: human EP2 receptor antagonists, primary screen, TR-FRET cAMP, C6 glioma cells. C6 glioma cells expressing human EP2; cells stimulated with saturating PGE2. inhibition, % at 25 µM. 0.52% of 260,000 active. AID 1422, 2008;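 active = percent inhibition above 40 after rounding to a whole number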;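 note: rat C6 glioma host cells with rolipram phosphodiesterase inhibitor present; the protocol text gives 20 µM as final concentration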
# Target sequence (P43116 whole entry, looked up): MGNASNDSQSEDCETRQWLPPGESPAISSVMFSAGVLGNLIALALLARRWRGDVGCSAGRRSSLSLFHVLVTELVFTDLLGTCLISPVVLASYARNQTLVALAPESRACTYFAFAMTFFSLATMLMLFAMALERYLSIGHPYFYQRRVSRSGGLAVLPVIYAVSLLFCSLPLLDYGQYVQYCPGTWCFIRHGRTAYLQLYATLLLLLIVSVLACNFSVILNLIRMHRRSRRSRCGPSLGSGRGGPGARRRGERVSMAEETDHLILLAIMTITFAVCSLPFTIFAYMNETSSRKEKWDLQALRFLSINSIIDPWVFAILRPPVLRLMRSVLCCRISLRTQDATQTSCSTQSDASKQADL
# MC4R antagonist: MC4R antagonists of cAMP signaling, primary screen, cell-based, TR-FRET, antagonist arm of biased-ligand search; Melanocortin receptor 4 (Homo sapiens), P32245; MC4R-expressing cells, MTII-stimulated cAMP, LANCE TR-FRET; inhibition, % at 6.5 µM; 0.48% of 360,000 active; AID 540295, 2011;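 active = inhibition above its plate's cutoff, the mean of tested wells on that plate plus 3 SD, cut at about 29% in these data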
#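 Material: human MC4R-expressing U2OS cells. Probe or stimulus: Melanotan II challenge. Dosing: 6.5 µM single dose. Times: 30-min compound, 1-h challenge, 1-h detection, room temperature. Technique: TR-FRET with Eu-cAMP and labeled anti-cAMP, 671 nm. Replication: singlicate.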
# EP2 mod: EP2 receptor modulators, cAMP readout, primary screen, cell-based, HTRF cAMP, PGE2 stimulation; induction, % at 25 µM; AID 940, 2007; Prostaglandin E2 receptor EP2 subtype (Homo sapiens), P43116; EP2-expressing cells, cAMP HTRF FRET, PGE2 co-stimulation; 0.83% of 260,000 active;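 active = compounds whose cAMP rise, as percent of the full-agonist control response, exceeds 60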;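 note: rat C6 glioma line stably carrying human EP2 under a CMV promoter; the protocol text gives 20 µM as final concentration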
# MC4R barr ag: MC4R beta-arrestin agonists, retest, confirmation, cell-based, luminescence, U2OS | shares compounds with MC4R barr agon | U2OS MC4R beta-arrestin recruitment; scaled DMSO 0%, Melanotan II 100% | activation, % at 8.9 µM | 31% of 2,400 active;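 active = mean activation across replicates above the hit cutoff set in the earlier primary screen, cut at about 8% in these data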
# MOR-DOR barr ag: agonists of MOR-DOR heterodimerization, counter-screen for MC4R biased agonist project, cell-based, luminescence; U2OS PathHunter beta-arrestin, beta-gal luminescence; percent of deltorphin B response, DMSO zero; 5.8% of 2,400 active; shares compounds with MC4R barr agon; AID 602194, 2012; activation, % at 9.2 µM;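 active = mean activation across replicates exceeds the hit threshold derived in the earlier primary screen, cut at about 18% in these data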
# Numbers stand for hits; 0 = inactive; - = no result given; ! = not active in a repeat.
SMILES,Exocytosis inh,T cell modulator,MC4R barr agon,PGE2 EP2 inh,MC4R antagonist,EP2 mod,MC4R barr ag,MOR-DOR barr ag
CCOC(=O)C1(C)CCCCCN1C(=O)c1ccc(OC)c(C(F)(F)F)c1 (stereo not drawn),0,-,10,-,0,-,0,0
COc1ccc(-c2ccc(C#N)c(SCC(=O)NCCc3ccccc3)n2)cc1OC,0,0,11.6,0,0,0,0,0
CCn1c(N2CCC(C(=O)Nc3nnc(C)s3)CC2)nc2ccccc21,-,-,-,-,-,0,-,-
COc1ccccc1N1CCN(S(=O)(=O)c2ccc3nc(-c4ccccc4)[nH]c3c2)CC1,0,0,0,0,0,0,-,-
COc1cccc(N2CCN(C(=O)CNC(=O)c3sc4ccccc4c3Cl)CC2)c1,0,0,70,-,0,-,0,0
Cc1nn(Cc2ccccc2Cl)c(C)c1C(=O)NCc1ccco1,0,0,0,0,0,0,-,-
CC(=O)Nc1ccc(/C=N/OCC(=O)Nc2ccc(C)cc2)cc1,0,0,0,0,0,0,-,-
CCCCc1nc2cc(C(=O)N3CCCCC3COC)ccc2o1 (stereo not drawn),0,0,0,-,0,-,-,-
COc1cc(SC)ccc1C(=O)Nc1ccccc1C#N,0,0,12,0,0,0,0,0
COC(=O)c1c(NC(=O)c2cccs2)sc(C(=O)Nc2ccc(F)cc2)c1C,-,-,-,0,-,0,-,-
CCc1cccc(CC)c1NC(=O)NC1CCCCC1,0,0,0,0,0,0,-,-
CCOc1ccc(OCCSc2nc(C)cc(=O)[nH]2)cc1,0,0,0,0,0,0,-,-
CC(C)CCNc1nnnc2c1sc1nc(N3CCOCC3)c3c(c12)CC(C)(C)SC3,0,0,0,0,0,0,-,-
Cc1cc(C)nc(SCC(=O)Nc2ncc(Cc3ccc(Cl)c(Cl)c3)s2)n1,0,0,20.8,0,0,0,0,0
CN/C=C1\C(=O)C(C)(C)Oc2ccc3ccc(=O)oc3c21,0,0,0,0,0,0,-,-
COc1ccc(CCN(Cc2cccs2)C(=O)c2cc3sccc3n2C)cc1OC,-,-,-,0,-,0,-,-
Cc1nn(-c2nc3ccccc3s2)c(C)c1Oc1ccccc1O,0,0,21.9,0,0,0,0,0
COc1ccc(CNCCC(c2ccc(OC(C)C)cc2)c2ccccc2OC)cc1 (stereo not drawn),0,0,12,-,0,-,11,25
CC(C)COc1ccc(C(=O)Nc2ccc(NC(=O)c3ccco3)c(Cl)c2)cc1,0,0,40,0,0,0,24,28
CN(C)CCCN(C(=O)c1cc2cc([N+](=O)[O-])ccc2s1)c1nc2cc3c(cc2s1)OCCO3,76,0,35,-,0,-,25,0
COc1ccc(Cl)cc1NC(=O)c1ccccc1C,0,0,0,0,0,0,-,-
COc1ccccc1N(CC(=O)NCCSCc1ccccc1)S(=O)(=O)c1ccccc1,0,-,0,-,0,-,-,-
COc1cc(-c2cc(NC=O)c3ncc(-c4ccc(C(C)=O)cc4)n3c2)cc(OC)c1OC,0,-,25.9,-,0,-,18.5,0
O=C(NC(=S)Nc1nc(-c2ccccc2)cs1)c1cccs1,0,0,11,0,0,0,0,0
CCOC(=O)CSc1nc2ccc(OCC)cc2cc1C#N,-,-,-,0,-,0,-,-
SMILES,Exocytosis inh,T cell modulator,MC4R barr agon,PGE2 EP2 inh,MC4R antagonist,EP2 mod,MC4R barr ag,MOR-DOR barr ag
O=C(Nc1ccc(Br)cc1)C(c1ccccc1)c1ccccc1,0,0,11,0,0,0,0,0
CC1CC(C)CN(S(=O)(=O)c2ccc(Br)cc2)C1 (stereo not drawn),-,-,-,0,-,0,-,-
OCCCn1c(C2CCCN2c2nc(-c3ccc(F)cc3)cs2)nc2cc(Cl)c(N3CCCCC3)cc21 (stereo not drawn),0,0,0,0,0,-,-,-
CCCOc1ccccc1NC(=O)Nc1ccccc1Cl,0,0,0,0,0,0,-,-
COc1ccc2c(c1)c1nc3ccccc3nc1n2Cc1ccc(OC)c(OC)c1,0,0,11.3,0,0,0,0,0
O=C(NCc1ccco1)c1cc(S(=O)(=O)N2CCCc3ccccc32)ccc1Cl,0,0,0,0,0,0,-,-
CC(=O)Oc1ccc(Nc2ccccc2)cc1,0,0,0,0,0,0,-,-
O=C(NCc1csc(-c2cccs2)n1)Nc1cccc(Cl)c1,0,0,9.8,0,0,0,0,0
COc1cccc(C(=O)Nc2ccc(-c3nc4ccccc4o3)c(O)c2)c1,0,0,11,0,0,0,0,0
C=C(C)c1cccc(C(C)(C)NC(=O)NCc2ccc(OC)cc2)c1,0,0,17,0,0,0,0,0
Cc1cc(Cl)c(S(=O)(=O)N2CCN(c3cccc(C)c3C)CC2)cc1OCC(N)=O,0,0,14,0,0,0,0,0
COc1ccc(Cl)cc1-c1cc(C(=O)NCc2ccc(F)cc2)[nH]n1,0,-,0,-,0,-,-,-
O=C(COC(=O)C1CCN(c2ccc(C(F)(F)F)cn2)CC1)Nc1cccc(F)c1,0,0,13,-,0,-,0,0
COc1c(C(=O)Nc2ccc3[nH]c(=O)[nH]c3c2)cc2ccccc2c1Br,0,0,12,0,0,0,0,0
CCCN(C(=O)c1cccc(S(=O)(=O)N2CCCc3ccccc32)c1)C1CCS(=O)(=O)C1 (stereo not drawn),0,0,0,-,0,-,-,-
COc1ccc(NC(=O)c2ccc(F)c(F)c2)c2ccccc12,0,0,20.7,-,0,-,0,0
Cn1c(CCCOc2ccc(Cl)cc2Cl)nnc1SCC(=O)Nc1cccc(F)c1,0,0,18.8,0,0,0,9.8,0
CCCCCCCCNS(=O)(=O)CCNCCc1ccccc1,0,-,10.0,-,0,-,16,0

# Screens (PubChem BioAssay)
